Here are results for two compounds from ChEMBL document CHEMBL3769384, “Discovery of Tetrahydropyrazolopyridine as Sphingosine 1-Phosphate Receptor 3 (S1P3)-Sparing S1P1 Agonists Active at Low Oral Doses” (J Med Chem, 2016).

A short description of data set [1]: Solubility of compound in simulated gastric fluid at pH 1.6 after 24 hrs. In kind it is ADME.
Data set [2] can be described thus: Solubility of compound in FeSSIF at pH 6.5 after 24 hrs. In kind it is physicochemical.
Data set [3] is described as follows: Volume of distribution at steady state in beagle dog at 1 mg/kg, iv after 24 hrs by LC-MS/MS analysis. In kind it is ADME, organism-based, Canis lupus familiaris. Conditions: in vivo, read-out: Vdss. An outline of the steps:
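Three fasted male Beagle dogs got a 1 h IV infusion at 1 mg/kg, dosed at 0.2 mg/mL in DMSO:10% w/v Kleptose HPB in saline (2%:98% v/v). Blood went into K-EDTA tubes predose to 24 h, from a cephalic cannula to 2 h and by jugular venepuncture after. Analysis was LC-MS/MS (LLQ 1 ng/mL) with non-compartmental parameters; mean n=3 ± SD.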

Data set [4] can be described thus: Half life in beagle dog at 1 mg/kg, iv after 24 hrs by LC-MS/MS analysis. In kind it is ADME, organism-based, Canis lupus familiaris. Conditions: in vivo. An outline of the steps: (§1)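 Male animals (CD rat and Beagle dog, n=3; CD1 mouse, n=5) given a 1 h i.v. infusion at 1 mg/kg. Vehicle: DMSO:10% Kleptose HPB in saline (2%:98% v/v), 0.2 mg/mL. Serial blood sampled up to 24 h and assayed by LC-MS/MS. Values from non-compartmental analysis, mean ± SD.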

A short description of data set [5]: Solubility of compound in FaSSIF at pH 6.5 after 24 hrs. Type of data set: physicochemical.
Data set [6] can be described thus: Oral bioavailability in beagle dog at 2 mg/kg 24 hrs by LC-MS/MS analysis. Particulars: in vivo. Type of data set: ADME, organism-based, Canis lupus familiaris. An outline of the steps:
(§2)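 Oral dose as a suspension in 1% methylcellulose: CD rat 3 mg/kg (2 rats, crossover after i.v.), Beagle dog 2 mg/kg (fasted, crossover after i.v.), CD1 mouse 3 mg/kg by gavage (n=4). Blood sampled up to 24 h and assayed by LC-MS/MS. Bioavailability was referenced to the 1 h i.v. infusion at 1 mg/kg, by non-compartmental analysis.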

Data set [7] in a line: Clearance in beagle dog at 1 mg/kg, iv after 24 hrs by LC-MS/MS analysis. Type of data set: ADME, organism-based, Canis lupus familiaris. Conditions: in vivo. In a few lines:
as §1

Data set [8] is described as follows: Volume of distribution at steady state in CD1 mouse at 1 mg/kg, iv after 24 hrs by LC-MS/MS analysis. Conditions: in vivo, read-out: Vdss. Type of data set: ADME, organism-based. In a few lines:
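Male CD1 mice with a jugular vein cannula got a 1 h IV infusion at 1 mg/kg, dosed at 0.2 mg/mL in DMSO:10% w/v Kleptose HPB in saline (2%:98% v/v). Serial tail-vein blood (ca. 25 µL) was taken up to 24 h and assayed against calibration standards in control blood. Non-compartmental analysis was used; n=5, mean ± SD.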

Data set [9] can be described thus: Half life in CD1 mouse at 1 mg/kg, iv after 24 hrs by LC-MS/MS analysis. Type of data set: ADME, organism-based. Conditions: in vivo. In a few lines: as §1
The nature of data set [10]: Volume of distribution at steady state in CD rat at 1 mg/kg, iv after 24 hrs by LC-MS/MS analysis. In kind it is ADME, organism-based. Particulars: in vivo, read-out: Vdss. An outline of the steps: as §1
Data set [11] can be described thus: Oral bioavailability in CD rat at 3 mg/kg after 24 hrs by LC-MS/MS analysis. Type of data set: ADME, organism-based. Particulars: in vivo. An outline of the steps:
as §2

A short description of data set [12]: Clearance in CD1 mouse at 1 mg/kg, iv after 24 hrs by LC-MS/MS analysis. Particulars: in vivo. In kind it is ADME, organism-based. An outline of the steps:
as §1

A short description of data set [13]: Half life in CD rat at 1 mg/kg, iv after 24 hrs by LC-MS/MS analysis. Type of data set: ADME, organism-based. Conditions: in vivo. In a few lines:
as §1

Data set [14] can be described thus: Clearance in CD rat at 1 mg/kg, iv after 24 hrs by LC-MS/MS analysis. In kind it is ADME, organism-based. Particulars: in vivo. In a few lines: as §1
The nature of data set [15]: Oral bioavailability in CD1 mouse at 3 mg/kg after 24 hrs by LC-MS/MS analysis. In kind it is ADME, organism-based. Conditions: in vivo. In a few lines: as §2

Each structure is given as a SMILES string.

For the compound `Cc1c2c(nn1-c1nnc(-c3ccc(OC(C)C)c(Cl)c3)s1)CCN(CCC(=O)O)C2.Cl`, the solubility at 24 h in [1] is 7 µg/mL; in data set [2] it was 46 µg/mL; in data set [5] it was 16 µg/mL. Moreover, the Vd in data set [3] was 5.3 L/kg. This compound also gave a half-life in [4] of 6.5 h. This compound returned a bioavailability in data set [6] of 44%. Moreover, the clearance in data set [7] was found to be 33 mL/min/kg.

As to `Cc1c2c(nn1-c1nnc(-c3ccc(OC(C)C)c(Cl)c3)s1)CCN(CCC(=O)O)C2.O=C(O)C(F)(F)F`, the solubility at 24 h in [1] was 37 µg/mL; in [2], 4 µg/mL; in [5], 3 µg/mL. Also, the results for the Vd in [8] and in [10] were 3.3 L/kg and 3.7 L/kg, respectively. Besides, the half-life in data set [9] is 3.8 h; in [13], 4.4 h. Moreover, the bioavailability in data set [11] was 48%; in data set [15], 79%. Further, the clearance in [12] was found to be 16 mL/min/kg; in data set [14] it was 24 mL/min/kg.
